# Compound activity from PubChem BioAssay.
# This is one part of a sample in which hits are shown more often than they occur.
# CHOP inhibitor: inhibitors of CHOP induction in ER stress response | 220,000 tested, 3.8% active | AID 2732 | inhibition, % at 10 µM | CHO-K1 CHOP-promoter luciferase, tunicamycin-induced, 15-18 h;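 active = compounds that reduced the stress-induced luciferase reporter signal by more than about 70% of percent inhibition, limit read from the data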;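 also: 0% = tunicamycin plus vehicle and 100% = wells without tunicamycin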
# Cardio protect: protects H9c2 cardiomyocytes from peroxide injury; H2O2 injury protection, ATPLite, 2 h; protection from H2O2 cell death, % at 20 µM; AID 588492; 360,000 tested, 0.63% active;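 active = compounds giving at least 50% protection of heart cells from peroxide-induced death in the single-dose screen, raw or plate-pattern-corrected value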;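 also: 0% = DMSO wells with peroxide and 100% = DMSO wells without peroxide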
# XBP1 UPR activ: adaptive UPR (XBP1) activation; CHO-XBP1 luciferase reporter, IRE1-XBP1 UPR activation, luminescence; percent of tunicamycin response, DMSO as zero; activation, % at 20 µM; AID 463104; 330,000 tested, 0.33% active;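 active = versus positive control, 20 µM dose yields 30% or more activation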;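 also: 100% = tunicamycin at 10 µg/mL and 0% = DMSO only wells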
#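 Signal: luciferase luminescence; Assay system: CHO-XBP1 luciferase reporter cells; Amount: one thousand reporter cells per well; Dosing: 20 µM single concentration, DMSO 1%; Benchmarks: high control tunicamycin 10 µg/mL final, low control DMSO vehicle only; Schedule: 6 h compound exposure at 37 °C, 5% CO2; Evaluation: percent activation relative to tunicamycin reference.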
# iPSC survival up: enhancers of human iPSC single-cell survival. 360,000 tested, 0.044% active. AID 602274. survival enhancement, % at 20 µM. hiPSC single-cell survival, ATPlite luminescence; 100% = ROCK inhibitor wells, 0% = DMSO; in the data active = survival enhancement above about 18%;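 also: cells exposed to compounds for 16 hours before the ATP read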
# UPR CHOP act: apoptotic UPR (CHOP) activation | CHO-CHOP luciferase reporter, luminescence; percent of tunicamycin response over DMSO baseline | activation, % at 10 µM | 330,000 tested, 0.34% active | AID 449763;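 active = at 10 µM dose, activation of 40% or more, normalized to positive control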;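 also: 100% = tunicamycin at 10 µg/mL and 0% = DMSO alone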
#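 Assay system: CHO-CHOP cells, stable luciferase reporter of PERK-eIF2a-CHOP signalling / Buffer or medium: F12 plus 10% serum / Compound dosing: one dose, 10 µM in 0.5% DMSO / Times: 6 h compound treatment, 37 °C / Technique: luciferase luminescence / Read-out: % reporter activation, DMSO baseline versus tunicamycin full activation / Benchmarks: tunicamycin and DMSO controls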
# * = called active by the depositor; · = no result given.
SMILES,CHOP inhibitor,Cardio protect,XBP1 UPR activ,iPSC survival up,UPR CHOP act
CCOC(=O)C1CCCN(c2nc3ccccc3nc2C(C#N)C(=O)NCc2ccccc2)C1 (stereo not given),74*,-15,-4,-2,-1
Cc1ccc(OCc2nnc(SCC(=O)CC(=O)Nc3ccccc3)o2)cc1,73*,-8,-3,-2,-2
CCSc1nnc(NC(=O)C2CCN(S(=O)(=O)c3c(C)c(C)cc(C)c3C)CC2)s1,78*,·,-1,·,3
CCn1c(NC(=O)c2ccccc2)nc2ccccc21,-10,8,5,0,5
COc1c(C(=O)Nc2ccc(CN3CCOCC3)cc2)cc2ccccc2c1Br,·,25,-6,0,1
CC(=O)c1c(C)[nH]c(C(=O)Nc2ccc(C)cc2Br)c1C,·,10,5,-1,8
COc1ccc(/C=C2\SC(=S)N(CCC(=O)Nc3ccc(C(=O)O)cc3)C2=O)cc1,·,-5,0,0,4
COc1cccc(-c2nnc3n2N=C(C(C)(C)C)CS3)c1,75*,-2,-2,0,-5
COc1cccc(/C=N/Nc2snc(SC)c2C#N)c1,81*,-11,2,-2,4
O=C(COc1ccc2ccccc2c1)Nc1nc2ccccc2[nH]1,78*,3,3,0,0
CC1(C(=O)NS(=O)(=O)c2ccc3c(c2)CCO3)CCN1C(=O)COc1ccc(Cl)cc1 (stereo not given),·,7,·,0,·
COc1ccc(Nc2oc(-c3ccc(OC)cc3)nc2C#N)cc1,-12,-5,9,-1,9
O=C(Nc1ccccc1N1CCCCC1)c1cccs1,86*,-2,1,-2,-2
O=C1c2cccc3cccc(c23)C(=O)N1c1ccc2ncccc2c1,89*,4,0,1,-2
CN(C)C(=O)/C(C#N)=C\c1cc(Br)c(Sc2ccc(Cl)cc2)o1,80*,-7,·,-2,·
C/C(=N\NC(=O)c1c[nH]c2ccccc12)c1ccccn1,59,17,-1,-1,-2
O=C(Nc1ccc(/C=C/c2nc3ccccc3o2)cc1)c1cccc(C(F)(F)F)c1,93*,-13,12,-4,3
COc1ccccc1OCC(=O)Nc1sc2c(c1C(=O)NCC1CCCO1)CCC2 (stereo not given),26,64*,-4,5,5
O=C(Cn1nnc2ccccc2c1=O)N1CCCc2ccccc21,-8,5,1,10,-1
Fc1ccc(Oc2nccc(-c3ccc(Cl)cc3)n2)cc1,81*,-20,7,4,4
COc1ccc(Cn2c(C(F)(F)F)ccc(C(N)=O)c2=O)cc1,27,16,9,0,1
Cc1ccn2c(=O)c(NC(=O)c3ccc4c(c3)OCO4)c(C)nc2c1,·,-3,·,-1,·
COc1cccc(N(C(=O)c2snc(C(N)=O)c2N)C(C(=O)NCc2ccccc2)c2ccc(O)cc2)c1 (stereo not given),·,8,1,0,1
O=C1NC[C@H](CCCCN2CCN(CCc3ccc(O)cc3)C(=O)C2=O)N(CCC2CCCCC2)C1=O,·,·,·,1,·
CC(C)n1c(SCc2ccc(Cl)cc2)nc2c1c(=O)[nH]c(=O)n2C,43,-15,8,1,3
SMILES,CHOP inhibitor,Cardio protect,XBP1 UPR activ,iPSC survival up,UPR CHOP act
Cc1ccc(C)c(N2CCN(C(=O)c3ccccc3Br)CC2)c1,87*,-6,-2,-3,-1
CCc1ccc2[nH]c(=O)c(C(c3nnnn3CC3CCCO3)N3CCCc4ccccc43)cc2c1 (stereo not given),84*,7,2,0,3
N#C/C(=C\c1cn(-c2ccccc2)nc1-c1cccnc1)c1nnc2n1CCCCC2,20,51*,4,-1,-2
CCn1cc(Br)c(-c2nc3ccccc3c(=O)n2N)n1,90*,2,1,-1,2
CCOc1ccccc1C(=O)NCC(=O)NCCSc1ccc(Br)cc1,·,0,·,0,·
CC1(c2nnnn2-c2ccc3c(c2)OCCO3)CCC(=O)N1CC(F)(F)F (stereo not given),·,·,·,1,·
CN(Cc1ccc(F)cc1)C(=O)C(Cc1ccccc1)NC(=O)c1ccccc1 (stereo not given),·,46,-4,0,-1
C(=C\c1ccco1)/C1=NN(c2ccccc2)C(c2ccco2)C1 (stereo not given),74*,-8,5,1,7
CC(C)(C)C1CCC(=NOC(=O)c2ccc(F)cc2)CC1 (stereo not given),82*,-22,-2,1,0
CCCCc1nc2sc3c(c2c(=O)[nH]1)CCC3,27,70*,13,6,1
CCCCCCCCN1C(=O)[C@H](CC(=O)NCc2cccc(C(F)(F)F)c2)C[C@@]2(C(=O)OC)CCCCC=C12,·,·,·,0,·
Cc1cccc(C)c1C(O)c1ncc(-c2cccc(F)c2)[nH]1 (stereo not given),·,-4,·,0,·
Cc1occc1C(=O)N1CCN(c2ccc(Cl)c(Cl)c2)CC1,75*,-10,-1,4,2
CCOc1ccc(NCc2cc3c(C(C)(C)C)nn(-c4ccccc4)c3[nH]c2=O)cc1,59,58*,10,-2,4
Cc1nc2c(c(=O)n1CCC1=CCCCC1)c1nc3ccccc3nc1n2/N=C/c1ccccc1,-9,109*,29,1,32
N#CCc1ccc(NS(=O)(=O)c2ccc(C3CCCCC3)cc2)cc1,81*,-13,·,-3,·
OC[C@@H]1CN(C2CCCC2)C[C@H](n2cnc3c(NC4CC4)ncnc32)O1,·,-1,·,0,·
O=C(c1ccc(NS(=O)(=O)c2ccccc2)cc1)N1CCN(c2ccccc2)CC1,·,3,0,1,1
CCn1c(O)c(/C=N/N=C2CCCCC2)c2cc(C3=NNC(=O)CC3)ccc21,13,54*,6,0,2
Cc1ccc(C(=O)NNC(=S)NC(=O)c2ccccc2)cc1,·,12,3,1,-1
O=c1[nH]c(Cn2nnc(-c3ccccc3)n2)nc2scc(-c3ccccc3)c12,89*,-16,-3,0,0
CSc1ccc(CN2CCC2(C)C(=O)NC2CCc3ccccc32)cc1 (stereo not given),·,-8,·,6,·
CC12CCC(C(NC(=S)NN)C1=O)C2(C)C (stereo not given),·,-3,·,0,·
COc1ccc2c(c1)CCc1c(C(=O)Nc3ccc(OC)c(OC)c3)noc1-2,76*,-10,4,-1,2
Clc1ccc(C=NN2CCCCCC2)cc1Cl,·,-10,·,-3,·
Nc1ccccc1CCc1ccccc1N,·,-1,·,-1,·
COc1cc(-c2cnc3c(NC=O)cc(-c4ccccc4)cn23)cc(OC)c1OC,·,31,·,-2,·
